Experimental data taken from ChEMBL document CHEMBL3872252, “New bithiazolyl hydrazones: Novel synthesis, characterization and antitubercular evaluation” (Bioorg Med Chem Lett, 2017).
Values after ≈ are worked out from the molar mass of the structure shown.

What was measured:
[1] = Antitubercular activity against Mycobacterium tuberculosis H37Ra ATCC 25177 dormant stage infected in human THP1 cells measured on day 12 by nitrate reductase assay; assay type: functional, THP-1; details: ATCC 25177, 288 h
[2] = Antitubercular activity against Mycobacterium tuberculosis H37Ra ATCC 25177 active stage infected in human THP1 cells measured on day 8 by nitrate reductase assay; assay type: functional, THP-1; details: ATCC 25177, 192 h
[3] = Antitubercular activity against Mycobacterium tuberculosis H37Ra ATCC 25177 active stage measured on day 8 by XTT reduction menadione based two-fold dilution assay; assay type: functional; details: ATCC 25177, 192 h
Summary of the method: (§1)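 M. tuberculosis H37Ra ATCC 25177 was exposed to 0.7–100 μg/mL in two-fold steps (0.7, 1.5, 3.1 … 100). Active stage was read after 8 days and dormant stage after 12 days of incubation. Inhibition was read by XTT reduction menadione assay (XRMA), absorbance 470 nm. MIC90 is the concentration giving ≥90% inhibition (µg/mL).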

[4] = Antitubercular activity against Mycobacterium tuberculosis H37Ra ATCC 25177 dormant stage measured on day 12 by XTT reduction menadione based two-fold dilution assay; assay type: functional; details: ATCC 25177, 288 h; summary of the method: as §1
[5] = Antitubercular activity against Mycobacterium bovis BCG ATCC 35743 active stage measured on day 8 by nitrate reductase based two-fold dilution assay; assay type: functional, Mycobacterium bovis BCG str. ATCC 35743; details: Mycobacterium tuberculosis variant bovis BCG, ATCC 35743, 192 h
[6] = Antitubercular activity against Mycobacterium bovis BCG ATCC 35743 dormant stage measured on day 12 by nitrate reductase based two-fold dilution assay; assay type: functional, Mycobacterium bovis BCG str. ATCC 35743; details: Mycobacterium tuberculosis variant bovis BCG, ATCC 35743, 288 h
[7] = Cytotoxicity against human THP1 cells by MTT assay; assay type: toxicity, cell-based, THP-1; details: for GI90: thp-1
[8] = Cytotoxicity against human MCF7 cells by MTT assay; assay type: toxicity, cell-based; details: for GI90: mcf7
[9] = Cytotoxicity against human HCT116 cells by MTT assay; assay type: toxicity, cell-based, HCT-116; details: for GI90: hct-116
[10] = Selectivity index, ratio of GI50 for human MCF7 cells to MIC90 for Mycobacterium tuberculosis H37Ra ATCC 25177 active stage; assay type: toxicity, cell-based; details: read-out: Selectivity Index
Summary of the method: (§2)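 Cytotoxicity was measured on human MCF-7, HCT116 and THP-1 cells by MTT assay, with paclitaxel as reference. GI50 is the concentration inhibiting 50% of cell growth. The selectivity index is GI50 for the given cell line divided by MIC90 for the given mycobacterial strain and stage.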

[11] = Selectivity index, ratio of GI50 for human MCF7 cells to MIC90 for Mycobacterium tuberculosis H37Ra ATCC 25177 dormant stage; assay type: toxicity, cell-based; details: read-out: Selectivity Index
Summary of the method: (§3)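 Cytotoxicity was measured on human MCF-7, HCT116 and THP-1 cells by MTT assay, with paclitaxel as reference. The selectivity index is GI50 for the given cell line divided by MIC90 for the given mycobacterial strain and stage.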

[12] = Selectivity index, ratio of GI50 for human MCF7 cells to MIC90 for Mycobacterium bovis BCG ATCC 35743 active stage; assay type: toxicity, cell-based; details: read-out: Selectivity Index; summary of the method: as §2
[13] = Selectivity index, ratio of GI50 for human MCF7 cells to MIC90 for Mycobacterium bovis BCG ATCC 35743 dormant stage; assay type: toxicity, cell-based; details: read-out: Selectivity Index; summary of the method: as §3
[14] = Selectivity index, ratio of GI50 for human HCT116 cells to MIC90 for Mycobacterium tuberculosis H37Ra ATCC 25177 active stage; assay type: toxicity, cell-based, HCT-116; details: read-out: Selectivity Index; summary of the method: as §2
[15] = Selectivity index, ratio of GI50 for human HCT116 cells to MIC90 for Mycobacterium tuberculosis H37Ra ATCC 25177 dormant stage; assay type: toxicity, cell-based, HCT-116; details: read-out: Selectivity Index; summary of the method: as §3
[16] = Selectivity index, ratio of GI50 for human HCT116 cells to MIC90 for Mycobacterium bovis BCG ATCC 35743 active stage; assay type: toxicity, cell-based, HCT-116; details: read-out: Selectivity Index; summary of the method: as §2
[17] = Selectivity index, ratio of GI50 for human HCT116 cells to MIC90 for Mycobacterium bovis BCG ATCC 35743 dormant stage; assay type: toxicity, cell-based, HCT-116; details: read-out: Selectivity Index; summary of the method: as §3
[18] = Selectivity index, ratio of GI50 for human THP1 cells to MIC90 for Mycobacterium tuberculosis H37Ra ATCC 25177 active stage; assay type: toxicity, cell-based, THP-1; details: read-out: Selectivity Index; summary of the method: as §2
[19] = Selectivity index, ratio of GI50 for human THP1 cells to MIC90 for Mycobacterium tuberculosis H37Ra ATCC 25177 dormant stage; assay type: toxicity, cell-based, THP-1; details: read-out: Selectivity Index; summary of the method: as §3
[20] = Selectivity index, ratio of GI50 for human THP1 cells to MIC90 for Mycobacterium bovis BCG ATCC 35743 active stage; assay type: toxicity, cell-based, THP-1; details: read-out: Selectivity Index; summary of the method: as §2
[21] = Selectivity index, ratio of GI50 for human THP1 cells to MIC90 for Mycobacterium bovis BCG ATCC 35743 dormant stage; assay type: toxicity, cell-based, THP-1; details: read-out: Selectivity Index; summary of the method: as §3
[22] = tested on: Escherichia coli; assay: Growth inhibition of Escherichia coli at 30 ug/ml; assay type: functional; details: read-out: GI
[23] = tested on: Escherichia coli; assay: Growth inhibition of Escherichia coli at 10 ug/ml; assay type: functional; details: read-out: GI
[24] = tested on: Escherichia coli; assay: Growth inhibition of Escherichia coli at 3 ug/ml; assay type: functional; details: read-out: GI
Summary of the method: (§4)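 Screened against Gram-negative E. coli and P. aeruginosa and Gram-positive S. aureus and B. subtilis. Compound was tested at 3 µg/ml, and the read-out is percent growth inhibition.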

[25] = tested on: Pseudomonas aeruginosa; assay: Growth inhibition of Pseudomonas aeruginosa at 30 ug/ml; assay type: functional; details: read-out: GI
[26] = tested on: Pseudomonas aeruginosa; assay: Growth inhibition of Pseudomonas aeruginosa at 10 ug/ml; assay type: functional; details: read-out: GI
[27] = tested on: Pseudomonas aeruginosa; assay: Growth inhibition of Pseudomonas aeruginosa at 3 ug/ml; assay type: functional; details: read-out: GI; summary of the method: as §4
[28] = tested on: Staphylococcus aureus; assay: Growth inhibition of Staphylococcus aureus at 30 ug/ml; assay type: functional; details: read-out: GI
[29] = tested on: Staphylococcus aureus; assay: Growth inhibition of Staphylococcus aureus at 10 ug/ml; assay type: functional; details: read-out: GI
[30] = tested on: Staphylococcus aureus; assay: Growth inhibition of Staphylococcus aureus at 3 ug/ml; assay type: functional; details: read-out: GI; summary of the method: as §4
[31] = tested on: Bacillus subtilis; assay: Growth inhibition of Bacillus subtilis at 30 ug/ml; assay type: functional; details: read-out: GI
[32] = tested on: Bacillus subtilis; assay: Growth inhibition of Bacillus subtilis at 10 ug/ml; assay type: functional; details: read-out: GI
[33] = tested on: Bacillus subtilis; assay: Growth inhibition of Bacillus subtilis at 3 ug/ml; assay type: functional; details: read-out: GI; summary of the method: as §4

C/C(=N\Nc1nc(-c2ccccc2)cs1)c1sc(C)nc1C
MIC90 [1]: 23.4 µg/mL (≈ 71.3 µM) | MIC90 [2]: 32.5 µg/mL (≈ 99.1 µM) | IC50 [3]: 0.82 µg/mL (≈ 2.5 µM) | MIC90 [3]: 25.3 µg/mL (≈ 77.1 µM) | IC50 [4]: 2 µg/mL (≈ 6.09 µM) | MIC90 [4]: 16.5 µg/mL (≈ 50.1 µM) | IC50 [5]: 11.6 µg/mL (≈ 35.4 µM) | MIC90 [5]: 40.4 µg/mL (≈ 123 µM) | IC50 [6]: 3.81 µg/mL (≈ 11.6 µM) | MIC90 [6]: 17.2 µg/mL (≈ 52.4 µM) | GI50 ([7]; THP1 cells): > 100 µg/mL | GI90 [7]: > 100 µg/mL | GI50 ([8]; MCF7 cells): > 100 µg/mL | GI90 [8]: > 100 µg/mL | GI50 ([9]; HCT116 cells): > 100 µg/mL | GI90 [9]: > 100 µg/mL | selectivity ratio [10]: 4 | selectivity ratio [11]: 6 | selectivity ratio [12]: 2 | selectivity ratio [13]: 26 | selectivity ratio [14]: 4 | selectivity ratio [15]: 6 | selectivity ratio [16]: 2 | selectivity ratio [17]: 26 | selectivity ratio [18]: 4 | selectivity ratio [19]: 6 | selectivity ratio [20]: 2 | selectivity ratio [21]: 26 | inhibition of growth at 30 µg/mL [22]: 82.3% | inhibition of growth at 10 µg/mL [23]: 83.7% | inhibition of growth at 3 µg/mL [24]: 81.8% | inhibition of growth at 30 µg/mL [25]: 82.4% | inhibition of growth at 10 µg/mL [26]: 84% | inhibition of growth at 3 µg/mL [27]: 81.8% | inhibition of growth at 30 µg/mL [28]: 81.3% | inhibition of growth at 10 µg/mL [29]: 82.8% | inhibition of growth at 3 µg/mL [30]: 80.7% | inhibition of growth at 30 µg/mL [31]: 79.9% | inhibition of growth at 10 µg/mL [32]: 81.5% | inhibition of growth at 3 µg/mL [33]: 79.2%

CC(=O)O[C@H]1C(=O)[C@@]2(C)[C@H]([C@H](OC(=O)c3ccccc3)[C@]3(O)C[C@H](OC(=O)[C@H](O)[C@@H](NC(=O)c4ccccc4)c4ccccc4)C(C)=C1C3(C)C)[C@]1(OC(C)=O)CO[C@@H]1C[C@@H]2O [PACLITAXEL]
GI90 [7]: 5.814 µg/mL (≈ 6.81 µM) | GI90 [8]: 0.075 µg/mL (≈ 0.0878 µM) | GI90 [9]: 5.21 µg/mL (≈ 6.1 µM)

CO[C@H]1/C=C/O[C@@]2(C)Oc3c(C)c(O)c4c(O)c(c(/C=N/N5CCN(C)CC5)c(O)c4c3C2=O)NC(=O)/C(C)=C\C=C\[C@H](C)[C@H](O)[C@@H](C)[C@@H](O)[C@@H](C)[C@H](OC(C)=O)[C@@H]1C [RIFAMPIN]
MIC90 [1]: 0.7 µg/mL (≈ 0.851 µM) | MIC90 [2]: 0.5 µg/mL (≈ 0.608 µM) | IC50 [3]: 0.51 µg/mL (≈ 0.62 µM) | MIC90 [3]: 0.51 µg/mL (≈ 0.62 µM) | IC50 [4]: 0.75 µg/mL (≈ 0.911 µM) | MIC90 [4]: 0.75 µg/mL (≈ 0.911 µM) | IC50 [5]: 0.45 µg/mL (≈ 0.547 µM) | MIC90 [5]: 0.45 µg/mL (≈ 0.547 µM) | IC50 [6]: 0.81 µg/mL (≈ 0.984 µM) | MIC90 [6]: 0.81 µg/mL (≈ 0.984 µM) | GI90 [7]: > 100 µg/mL | GI90 [8]: > 100 µg/mL | GI90 [9]: > 100 µg/mL
